Read-outs that look alike come from different tables or passages of the source.
Experiments:
Theileria equi [1] = test: In vitro growth inhibitory assay of Theileria equi in MASP culture; type: cell-based; conditions: for in vitro growth inhibition versus control well: p < 0.05; for morphological changes observed in treated parasites: in vitro treatment, at 96 h, Giemsa-stained smears; for IC50: read-out: IC50 value for growth inhibition of T. equi
Summary of the method: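 T. equi-infected horse RBCs from MASP culture, diluted to 1% parasitaemia with uninfected ELISA-negative horse RBCs. Medium: M199 with 40% equine serum, antibiotics and 200 μM hypoxanthine. Test compounds at 1–200 μM or 125–1000 nM, triplicate wells, 96 h at 37 °C under 5% CO2/3% O2; drug medium renewed every 24 h. Percent parasitaemia followed over time; IC50 by curve fitting; two-way ANOVA with Bonferroni (p < 0.05).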

horse RBCs = test: In vitro haemolytic assay; type: cell-based
Theileria equi [2] = test: Viability test; type: cell-based
Summary of the method: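 After 96 h exposure in the growth assay, treated or untreated infected RBCs were moved into drug-free complete medium with fresh uninfected horse RBCs. Cultured a further 72 h at 37 °C under micro-aerophilic gas, with medium replaced every 24 h. Parasite recrudescence/viability was scored on Giemsa-stained blood smears.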

[3] = In vitro cytotoxicity assay; type: cell-based, horse; conditions: horse, PHA-stimulated horse PBMCs
horse PBMCs = test: In vitro cytotoxicity assay; type: cell-based
[4] = 48 h, 72 h and 96 h, 250 nM–1000 nM

Compound	in vitro growth inhibition versus control well (Theileria equi [1]; 24 h, 750 and 1000 nM)	in vitro growth inhibition versus control well (Theileria equi [1]; [4])	morphological changes observed in treated parasites (Theileria equi [1])	IC50 (Theileria equi [1]; 96 h of culture)	haemolytic activity on horse RBCs (horse RBCs; highest concentration of 2000 μM)	parasite multiplication in the viability test (Theileria equi [2]; after 96 h treatment with 500 nM–1000 nM)	in vitro growth inhibition versus control well (Theileria equi [1]; 24 h, 100 μM and 200 μM)	in vitro growth inhibition versus control well (Theileria equi [1]; 48 h, 72 h and 96 h, 5 μM–200 μM)	IC50 (Theileria equi [1]; Theileria equi, 96 h)	haemolytic activity on horse RBCs (horse RBCs; 10 μM–2000 μM, 90 min)	Specific selective index (SSI) with respect to host's RBC (horse RBCs; CC50 on horse RBCs / IC50 on T. equi)	CC50 at 24 h [3]	Specific selective index (SSI) with respect to host's PBMC (horse PBMCs; CC50 on horse PBMCs / IC50 on T. equi)	cytotoxicity to horse PBMCs (horse PBMCs; highest concentration 1000 μM, 24 h)	parasite multiplication in the viability test (Theileria equi [2]; after 96 h treatment with 50 μM–200 μM)	in vitro growth inhibition versus control well (Theileria equi [1]; 24 h, 500, 750 and 1000 nM)	parasite multiplication in the viability test (Theileria equi [2]; after 96 h treatment with 750 nM and 1000 nM)
CCCCCCCCCCCC[N+](C)(C)C.[Br-] [DDTAB, dodecyl trimethyl ammonium bromide]	significant difference	significant (p < 0.05) growth inhibition	devoid of internal structures, showing pycnotic and degenerative appearances	0.47 µM	more	failed to multiply further	–	–	–	–	–	–	–	–	–	–	–
C[N+](C)(C)CCCCCCCCCC[N+](C)(C)C [DMB, Decamethonium bromide]	–	–	devoid of internal structures, showing pycnotic and degenerative appearances	–	–	–	significant difference	significant (p < 0.05) growth inhibition	14 µM	< 3%	16035.38	7200 µM	514.50	less than 10%	failed to multiply further	–	–
CCCCCCCCCC[N+](C)(C)C.[Br-] [DTAB, Decyl trimethyl ammonium bromide]	–	significant (p < 0.05) growth inhibition	devoid of internal structures, showing pycnotic and degenerative appearances	0.558 µM	–	–	–	–	–	< 3%	–	–	–	–	–	significant difference	failed to multiply further
